Experimental data from ChEMBL document CHEMBL3994650, “New 1,4-dihydro[1,8]naphthyridine derivatives as DNA gyrase inhibitors” (Bioorg Med Chem Lett, 2017).
The source made the active and inactive calls.

How the values were obtained:
[1] = Selectivity index, ratio of IC50 for mouse NIH/3T3 cells to MIC90 for Klebsiella pneumoniae ATCC 700603; format: toxicity; conditions: read-out: Selectivity Index
Salmonella typhimurium [2] = test: Mutagenicity in Salmonella typhimurium TA98 assessed as increase in revertant colonies at 0.156 mg/ml in absence of Sprague-Dawley rat liver S9 fraction by Ames test relative to basal level; format: toxicity; conditions: salmonella enterica subsp. enterica serovar typhimurium
Outline: (§1)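 Ames microplate format assay with strains TA98 and TA100, run with and without S9. Positive wells were counted per condition. The run was valid if positive controls gave more than 25 positive wells and negative controls fewer than 8.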

Salmonella typhimurium [3] = test: Mutagenicity in Salmonella typhimurium TA100 assessed as increase in revertant colonies at 2.5 mg/ml in presence of Sprague-Dawley rat liver S9 fraction by Ames test relative to basal level; format: toxicity; conditions: salmonella enterica subsp. enterica serovar typhimurium; outline: as §1
Salmonella typhimurium [4] = test: Mutagenicity in Salmonella typhimurium TA100 assessed as increase in revertant colonies at 0.156 mg/ml in absence of Sprague-Dawley rat liver S9 fraction by Ames test relative to basal level; format: toxicity; conditions: salmonella enterica subsp. enterica serovar typhimurium; outline: as §1
Salmonella typhimurium [5] = test: Mutagenicity in Salmonella typhimurium TA100 assessed as increase in revertant colonies at 0.625 mg/ml in absence of Sprague-Dawley rat liver S9 fraction by Ames test relative to basal level; format: toxicity; conditions: salmonella enterica subsp. enterica serovar typhimurium; outline: as §1
Staphylococcus aureus [6] = test: Antibacterial activity against Staphylococcus aureus ATCC 25923 assessed as decrease in ATP level at […] ug/ml after 24 hrs by BacTiter-Glo reagent based bioluminescence assay; format: functional
Salmonella typhimurium [7] = test: Mutagenicity in Salmonella typhimurium TA98 assessed as increase in revertant colonies at 0.3125 mg/ml in presence of Sprague-Dawley rat liver S9 fraction by Ames test relative to basal level; format: toxicity; conditions: salmonella enterica subsp. enterica serovar typhimurium; outline: as §1
Enterococcus faecalis [8] = test: Antibacterial activity against Enterococcus faecalis ATCC 29212 incubated after 24 hrs by resazurin dye based broth microdilution assay; format: functional; conditions: ATCC 29212, 24 h
Escherichia coli [9] = test: Antibacterial activity against Escherichia coli ATCC 25922 incubated after 24 hrs by resazurin dye based broth microdilution assay; format: functional; conditions: ATCC 25922, 24 h
Salmonella typhimurium [10] = test: Mutagenicity in Salmonella typhimurium TA100 assessed as increase in revertant colonies at 1.25 mg/ml in absence of Sprague-Dawley rat liver S9 fraction by Ames test relative to basal level; format: toxicity; conditions: salmonella enterica subsp. enterica serovar typhimurium; outline: as §1
Salmonella typhimurium [11] = test: Mutagenicity in Salmonella typhimurium TA100 assessed as increase in revertant colonies at 0.3125 mg/ml in presence of Sprague-Dawley rat liver S9 fraction by Ames test relative to basal level; format: toxicity; conditions: salmonella enterica subsp. enterica serovar typhimurium; outline: as §1
Salmonella typhimurium [12] = test: Mutagenicity in Salmonella typhimurium TA100 assessed as increase in revertant colonies at 1.25 mg/ml in presence of Sprague-Dawley rat liver S9 fraction by Ames test relative to basal level; format: toxicity; conditions: salmonella enterica subsp. enterica serovar typhimurium; outline: as §1
[13] = Selectivity index, ratio of IC50 for mouse NIH/3T3 cells to MIC90 for Pseudomonas aeruginosa ATCC 27853; format: toxicity; conditions: read-out: Selectivity Index
Salmonella typhimurium [14] = test: Mutagenicity in Salmonella typhimurium TA100 assessed as increase in revertant colonies at 0.3125 mg/ml in absence of Sprague-Dawley rat liver S9 fraction by Ames test relative to basal level; format: toxicity; conditions: salmonella enterica subsp. enterica serovar typhimurium; outline: as §1
Salmonella typhimurium [15] = test: Mutagenicity in Salmonella typhimurium TA100 assessed as increase in revertant colonies at 0.156 mg/ml in presence of Sprague-Dawley rat liver S9 fraction by Ames test relative to basal level; format: toxicity; conditions: salmonella enterica subsp. enterica serovar typhimurium; outline: as §1
Staphylococcus aureus [16] = test: Antibacterial activity against Staphylococcus aureus ATCC 25923 incubated after 24 hrs by resazurin dye based broth microdilution assay; format: functional; conditions: ATCC 25923, 24 h
Salmonella typhimurium [17] = test: Mutagenicity in Salmonella typhimurium TA100 assessed as increase in revertant colonies at 5 mg/ml in presence of Sprague-Dawley rat liver S9 fraction by Ames test relative to basal level; format: toxicity; conditions: salmonella enterica subsp. enterica serovar typhimurium; outline: as §1
NIH3T3 = test: Cytotoxicity against mouse NIH/3T3 cells assessed as reduction in cell proliferation after 24 hrs by MTT assay; format: cell-based; conditions: NIH3T3, 24 h
Escherichia coli [18] = test: Antibacterial activity against Escherichia coli ATCC 35218 incubated after 24 hrs by resazurin dye based broth microdilution assay; format: functional; conditions: ATCC 35218, 24 h
Salmonella typhimurium [19] = test: Mutagenicity in Salmonella typhimurium TA98 assessed as increase in revertant colonies at 0.156 mg/ml in presence of Sprague-Dawley rat liver S9 fraction by Ames test relative to basal level; format: toxicity; conditions: salmonella enterica subsp. enterica serovar typhimurium; outline: as §1
Salmonella typhimurium [20] = test: Mutagenicity in Salmonella typhimurium TA98 assessed as increase in revertant colonies at 2.5 mg/ml in absence of Sprague-Dawley rat liver S9 fraction by Ames test relative to basal level; format: toxicity; conditions: salmonella enterica subsp. enterica serovar typhimurium; outline: as §1
Salmonella typhimurium [21] = test: Mutagenicity in Salmonella typhimurium TA100 assessed as increase in revertant colonies at 0.625 mg/ml in presence of Sprague-Dawley rat liver S9 fraction by Ames test relative to basal level; format: toxicity; conditions: salmonella enterica subsp. enterica serovar typhimurium; outline: as §1
Salmonella typhimurium [22] = test: Mutagenicity in Salmonella typhimurium TA98 assessed as increase in revertant colonies at 0.625 mg/ml in absence of Sprague-Dawley rat liver S9 fraction by Ames test relative to basal level; format: toxicity; conditions: salmonella enterica subsp. enterica serovar typhimurium; outline: as §1
Salmonella typhimurium [23] = test: Mutagenicity in Salmonella typhimurium TA98 assessed as increase in revertant colonies at 1.25 mg/ml in presence of Sprague-Dawley rat liver S9 fraction by Ames test relative to basal level; format: toxicity; conditions: salmonella enterica subsp. enterica serovar typhimurium; outline: as §1
Salmonella typhimurium [24] = test: Mutagenicity in Salmonella typhimurium TA98 assessed as increase in revertant colonies at 1.25 mg/ml in absence of Sprague-Dawley rat liver S9 fraction by Ames test relative to basal level; format: toxicity; conditions: salmonella enterica subsp. enterica serovar typhimurium; outline: as §1
Salmonella typhimurium [25] = test: Mutagenicity in Salmonella typhimurium TA98 assessed as increase in revertant colonies at 2.5 mg/ml in presence of Sprague-Dawley rat liver S9 fraction by Ames test relative to basal level; format: toxicity; conditions: salmonella enterica subsp. enterica serovar typhimurium; outline: as §1
Salmonella typhimurium [26] = test: Mutagenicity in Salmonella typhimurium TA98 assessed as increase in revertant colonies at 0.625 mg/ml in presence of Sprague-Dawley rat liver S9 fraction by Ames test relative to basal level; format: toxicity; conditions: salmonella enterica subsp. enterica serovar typhimurium; outline: as §1
Salmonella typhimurium [27] = test: Mutagenicity in Salmonella typhimurium TA98 assessed as increase in revertant colonies at 5 mg/ml in absence of Sprague-Dawley rat liver S9 fraction by Ames test relative to basal level; format: toxicity; conditions: salmonella enterica subsp. enterica serovar typhimurium; outline: as §1
Pseudomonas aeruginosa = test: Antibacterial activity against Pseudomonas aeruginosa ATCC 27853 incubated after 24 hrs by resazurin dye based broth microdilution assay; format: functional; conditions: ATCC 27853, 24 h
Listeria monocytogenes = test: Antibacterial activity against Listeria monocytogenes ATCC 7644 incubated after 24 hrs by resazurin dye based broth microdilution assay; format: functional; conditions: ATCC 7644, 24 h
Salmonella typhimurium [28] = test: Mutagenicity in Salmonella typhimurium TA100 assessed as increase in revertant colonies at 5 mg/ml in absence of Sprague-Dawley rat liver S9 fraction by Ames test relative to basal level; format: toxicity; conditions: salmonella enterica subsp. enterica serovar typhimurium; outline: as §1
[29] = tested on: Escherichia coli ATCC 25922; test: Inhibition of Escherichia coli DNA gyrase assessed as inhibition of enzyme-mediated supercoiling of relaxed pHOT1 DNA substrate after 30 mins by gel electrophoresis method
Outline: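 E. coli DNA gyrase (1 U) was incubated with relaxed pHOT1 DNA substrate (0.25 µg) for 30 min at 37 °C. Compounds were tested at 15.6, 7.8, 3.9 and 1.95 µg/L. Controls were supercoiled DNA, relaxed DNA, relaxed DNA plus gyrase, and 1% DMSO. Supercoiling was read by agarose gel electrophoresis.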

Klebsiella pneumoniae = test: Antibacterial activity against Klebsiella pneumoniae ATCC 700603 incubated after 24 hrs by resazurin dye based broth microdilution assay; format: functional; conditions: Klebsiella pneumoniae, 700603, 24 h
Salmonella typhimurium [30] = test: Mutagenicity in Salmonella typhimurium TA98 assessed as increase in revertant colonies at 0.3125 mg/ml in absence of Sprague-Dawley rat liver S9 fraction by Ames test relative to basal level; format: toxicity; conditions: salmonella enterica subsp. enterica serovar typhimurium; outline: as §1
Enterococcus faecalis [31] = test: Antibacterial activity against Enterococcus faecalis ATCC 51299 incubated after 24 hrs by resazurin dye based broth microdilution assay; format: functional; conditions: ATCC 51299, 24 h
Salmonella typhimurium [32] = test: Mutagenicity in Salmonella typhimurium TA100 assessed as increase in revertant colonies at 2.5 mg/ml in absence of Sprague-Dawley rat liver S9 fraction by Ames test relative to basal level; format: toxicity; conditions: salmonella enterica subsp. enterica serovar typhimurium; outline: as §1
Salmonella typhimurium [33] = test: Mutagenicity in Salmonella typhimurium TA98 assessed as increase in revertant colonies at 5 mg/ml in presence of Sprague-Dawley rat liver S9 fraction by Ames test relative to basal level; format: toxicity; conditions: salmonella enterica subsp. enterica serovar typhimurium; outline: as §1
[34] = Selectivity index, ratio of IC50 for mouse NIH/3T3 cells to MIC90 for Listeria monocytogenes ATCC 7644; format: toxicity; conditions: read-out: Selectivity Index

CN(C)CCCN1CCN(c2nc3c(cc2F)c(=O)c(C(=O)O)cn3-c2ccc(F)cc2F)CC1
54: selectivity ratio [1] | selectivity ratio [13] | selectivity ratio [34]
7.8 µg/mL: MIC90 (Pseudomonas aeruginosa) | MIC90 (Listeria monocytogenes) | MIC90 (Klebsiella pneumoniae)
0: fold change (FC) (Salmonella typhimurium [2]) | fold change (FC) (Salmonella typhimurium [3]) | fold change (FC) (Salmonella typhimurium [4]) | fold change (FC) (Salmonella typhimurium [5]) | fold change (FC) (Salmonella typhimurium [10]) | fold change (FC) (Salmonella typhimurium [11]) | fold change (FC) (Salmonella typhimurium [12]) | fold change (FC) (Salmonella typhimurium [14]) | fold change (FC) (Salmonella typhimurium [15]) | fold change (FC) (Salmonella typhimurium [17]) | fold change (FC) (Salmonella typhimurium [19]) | fold change (FC) (Salmonella typhimurium [20]) | fold change (FC) (Salmonella typhimurium [21]) | fold change (FC) (Salmonella typhimurium [22]) | fold change (FC) (Salmonella typhimurium [23]) | fold change (FC) (Salmonella typhimurium [24]) | fold change (FC) (Salmonella typhimurium [25]) | fold change (FC) (Salmonella typhimurium [26]) | fold change (FC) (Salmonella typhimurium [27]) | fold change (FC) (Salmonella typhimurium [28]) | fold change (FC) (Salmonella typhimurium [30]) | fold change (FC) (Salmonella typhimurium [32]) | fold change (FC) (Salmonella typhimurium [33])
0.11: fold change (FC) (Salmonella typhimurium [7])
active: Activity (Staphylococcus aureus [6]) | inhibition [29] Dose-dependent effect
440 µg/mL: IC50 (NIH3T3)
3.9 µg/mL: MIC90 (Enterococcus faecalis [8]) | MIC90 (Enterococcus faecalis [31])
1.95 µg/mL: MIC90 (Escherichia coli [9]) | MIC90 (Staphylococcus aureus [16]) | MIC90 (Escherichia coli [18])
